Assay results: ChEMBL document CHEMBL3045677, “Sulfonamide-1,2,4-thiadiazole derivatives as antifungal and antibacterial agents: synthesis, biological evaluation, lipophilicity, and conformational studies” (2010)
Converted amounts (≈) assume the structure as drawn.

Assays:
Fulvia fulva = assay: Antifungal activity against Passalora fulva TK5318 at 28 degC measured after 72 hr by microdilution method; format: functional; conditions: TK5318, 72 h
How it was run: (§1)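 Fungi were kept on malt agar at 4 °C. Spores were washed off with sterile 0.85% saline containing 0.1% Tween 80 and adjusted to about 1.0×10⁵ per well. Compounds were dissolved in DMSO (1 mg/ml stock) and serially diluted in malt broth with inoculum in 96-well plates, 72 h at 28 °C, for MIC. MFC came from subculture into fresh broth for a further 72 h at 28 °C.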

Aspergillus versicolor = assay: Antifungal activity against Aspergillus versicolor ATCC 11730 at 28 degC measured after 72 hr by microdilution method; format: functional; conditions: ATCC 11730, 72 h; how it was run: as §1
Aspergillus flavus = assay: Antifungal activity against Aspergillus flavus ATCC 9643 at 28 degC measured after 72 hr by microdilution method; format: functional; conditions: ATCC 9643, 72 h; how it was run: as §1
Aspergillus niger = assay: Antifungal activity against Aspergillus niger ATCC 6275 at 28 degC measured after 72 hr by microdilution method; format: functional; conditions: ATCC 6275, 72 h; how it was run: as §1
Trichoderma viride = assay: Antifungal activity against Hypocrea rufa IAM 5061 at 28 degC measured after 72 hr by microdilution method; format: functional; conditions: IAM 5061, 72 h; how it was run: as §1
Aspergillus fumigatus = assay: Antifungal activity against plant isolate Aspergillus fumigatus at 28 degC measured after 72 hr by microdilution method; format: functional; how it was run: as §1
Penicillium ochrochloron = assay: Antifungal activity against Penicillium ochrochloron ATCC 9112 at 28 degC measured after 72 hr by microdilution method; format: functional; conditions: ATCC 9112, 72 h; how it was run: as §1
Talaromyces funiculosus = assay: Antifungal activity against Talaromyces funiculosus ATCC 36839 at 28 degC measured after 72 hr by microdilution method; format: functional; conditions: ATCC 36839, 72 h; how it was run: as §1
Listeria monocytogenes [1] = assay: Antibacterial activity against Listeria monocytogenes NCTC 7973 at […] degC measured after 72 hr by microdilution method; format: functional; conditions: NCTC 7973, 72 h
How it was run: (§2)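 Bactericidal endpoint: after the 24 h broth microdilution (1.0×10⁴ CFU per well, LB broth, […] °C), wells were serially subcultured into plates of fresh broth and incubated a further 72 h. MBC was the lowest concentration with no visible growth, taken as 99.5% killing of the original inoculum.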

Proteus mirabilis [2] = assay: Antibacterial activity against Proteus mirabilis at […] degC measured after 72 hr by microdilution method; format: functional; how it was run: as §2
Salmonella typhimurium [3] = assay: Antibacterial activity against Salmonella enterica subsp. enterica serovar TyphimuriumATCC 13311 at […] degC measured after 72 hr by microdilution method; format: functional, Salmonella enterica subsp. enterica serovar Typhimurium; conditions: ATCC 13311, 72 h; how it was run: as §2
Pseudomonas aeruginosa [4] = assay: Antibacterial activity against Pseudomonas aeruginosa ATCC 27853 at […] degC measured after 72 hr by microdilution method; format: functional; conditions: ATCC 27853, 72 h; how it was run: as §2
Escherichia coli [5] = assay: Antibacterial activity against Escherichia coli ATCC 35210 at […] degC measured after 72 hr by microdilution method; format: functional; conditions: ATCC 35210, 72 h; how it was run: as §2
Staphylococcus aureus [6] = assay: Antibacterial activity against Staphylococcus aureus ATCC 6538 at […] degC measured after 72 hr by microdilution method; format: functional; conditions: ATCC 6538, 72 h; how it was run: as §2
Micrococcus flavus [7] = assay: Antibacterial activity against Micrococcus flavus ATCC 10240 at […] degC measured after 72 hr by microdilution method; format: functional; conditions: ATCC 10240, 72 h; how it was run: as §2
Bacillus cereus [8] = assay: Antibacterial activity against clinical isolate Bacillus cereus at […] degC measured after 72 hr by microdilution method; format: functional; how it was run: as §2
Listeria monocytogenes [9] = assay: Antibacterial activity against Listeria monocytogenes NCTC 7973 at […] degC measured after 24 hr by microdilution method; format: functional; conditions: NCTC 7973, 24 h
How it was run: (§3)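 Bacteria suspended in sterile saline at 1.0×10⁵ CFU/ml and added at 1.0×10⁴ CFU per well to LB broth with compound (1 mg/ml) in 96-well plates. Incubated 24 h at […] °C. MIC was the lowest concentration without visible growth under a binocular microscope. OD 655 nm was read against a blank and a positive control.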

Salmonella typhimurium [10] = assay: Antibacterial activity against Salmonella enterica subsp. enterica serovar Typhimurium ATCC 13311 at […] degC measured after 24 hr by microdilution method; format: functional; conditions: ATCC 13311, 24 h; how it was run: as §3
Pseudomonas aeruginosa [11] = assay: Antibacterial activity against Pseudomonas aeruginosa ATCC 27853 at […] degC measured after 24 hr by microdilution method; format: functional; conditions: ATCC 27853, 24 h; how it was run: as §3
Proteus mirabilis [12] = assay: Antibacterial activity against Proteus mirabilis at […] degC measured after 24 hr by microdilution method; format: functional; how it was run: as §3
Escherichia coli [13] = assay: Antibacterial activity against Escherichia coli ATCC 35210 at […] degC measured after 24 hr by microdilution method; format: functional; conditions: ATCC 35210, 24 h; how it was run: as §3
Staphylococcus aureus [14] = assay: Antibacterial activity against Staphylococcus aureus ATCC 6538 at […] degC measured after 24 hr by microdilution method; format: functional; conditions: ATCC 6538, 24 h; how it was run: as §3
Bacillus cereus [15] = assay: Antibacterial activity against clinical isolate Bacillus cereus at […] degC measured after 24 hr by microdilution method; format: functional; how it was run: as §3
Micrococcus flavus [16] = assay: Antibacterial activity against Micrococcus flavus ATCC 10240 at […] degC measured after 24 hr by microdilution method; format: functional; conditions: ATCC 10240, 24 h; how it was run: as §3

COc1cc(Cc2nnc(Nc3ccc([N+](=O)[O-])cc3)s2)c(S(=O)(=O)N(C)C)cc1OC
MFC (Fulvia fulva): 20.9 µM (≈ 10 µg/mL)
MIC (Fulvia fulva): 10.5 µM (≈ 5.04 µg/mL)
MFC (Aspergillus versicolor): 41.8 µM (≈ 20 µg/mL)
MIC (Aspergillus versicolor): 20.9 µM (≈ 10 µg/mL)
MFC (Aspergillus flavus): 41.8 µM (≈ 20 µg/mL)
MIC (Aspergillus flavus): 20.9 µM (≈ 10 µg/mL)
MFC (Aspergillus niger): 41.8 µM (≈ 20 µg/mL)
MIC (Aspergillus niger): 20.9 µM (≈ 10 µg/mL)
MFC (Trichoderma viride): 20.9 µM (≈ 10 µg/mL)
MIC (Trichoderma viride): 10.5 µM (≈ 5.04 µg/mL)
MFC (Aspergillus fumigatus): 41.8 µM (≈ 20 µg/mL)
MIC (Aspergillus fumigatus): 20.9 µM (≈ 10 µg/mL)
MFC (Penicillium ochrochloron): 41.8 µM (≈ 20 µg/mL)
MIC (Penicillium ochrochloron): 10.9 µM (≈ 5.23 µg/mL)
MFC (Talaromyces funiculosus): 20.9 µM (≈ 10 µg/mL)
MIC (Talaromyces funiculosus): 10.5 µM (≈ 5.04 µg/mL)
MBC (Listeria monocytogenes [1]): 83.6 µM (≈ 40.1 µg/mL)
MBC (Proteus mirabilis [2]): 83.6 µM (≈ 40.1 µg/mL)
MBC (Salmonella typhimurium [3]): 20.9 µM (≈ 10 µg/mL)
MBC (Pseudomonas aeruginosa [4]): 41.8 µM (≈ 20 µg/mL)
MBC (Escherichia coli [5]): 83.6 µM (≈ 40.1 µg/mL)
MBC (Staphylococcus aureus [6]): 83.6 µM (≈ 40.1 µg/mL)
MBC (Micrococcus flavus [7]): 83.6 µM (≈ 40.1 µg/mL)
MBC (Bacillus cereus [8]): 20.9 µM (≈ 10 µg/mL)
MIC (Listeria monocytogenes [9]): 41.8 µM (≈ 20 µg/mL)
MIC (Salmonella typhimurium [10]): 10.5 µM (≈ 5.04 µg/mL)
MIC (Pseudomonas aeruginosa [11]): 15.7 µM (≈ 7.53 µg/mL)
MIC (Proteus mirabilis [12]): 41.8 µM (≈ 20 µg/mL)
MIC (Escherichia coli [13]): 20.9 µM (≈ 10 µg/mL)
MIC (Staphylococcus aureus [14]): 41.8 µM (≈ 20 µg/mL)
MIC (Bacillus cereus [15]): 10.5 µM (≈ 5.04 µg/mL)
MIC (Micrococcus flavus [16]): 20.9 µM (≈ 10 µg/mL)

COc1cc(Cc2nnc(Nc3ccc(C(F)(F)F)cc3)s2)c(S(=O)(=O)N(C)C)cc1OC
MFC (Fulvia fulva): 19.9 µM (≈ 10 µg/mL)
MIC (Fulvia fulva): 9.9 µM (≈ 4.98 µg/mL)
MFC (Aspergillus versicolor): 39.8 µM (≈ 20 µg/mL)
MIC (Aspergillus versicolor): 9.9 µM (≈ 4.98 µg/mL)
MFC (Aspergillus flavus): 39.8 µM (≈ 20 µg/mL)
MIC (Aspergillus flavus): 19.9 µM (≈ 10 µg/mL)
MFC (Aspergillus niger): 39.8 µM (≈ 20 µg/mL)
MIC (Aspergillus niger): 19.9 µM (≈ 10 µg/mL)
MFC (Trichoderma viride): 19.9 µM (≈ 10 µg/mL)
MIC (Trichoderma viride): 9.9 µM (≈ 4.98 µg/mL)
MFC (Aspergillus fumigatus): 39.8 µM (≈ 20 µg/mL)
MIC (Aspergillus fumigatus): 19.9 µM (≈ 10 µg/mL)
MFC (Penicillium ochrochloron): 39.8 µM (≈ 20 µg/mL)
MIC (Penicillium ochrochloron): 9.9 µM (≈ 4.98 µg/mL)
MFC (Talaromyces funiculosus): 19.9 µM (≈ 10 µg/mL)
MIC (Talaromyces funiculosus): 9.9 µM (≈ 4.98 µg/mL)
MBC (Listeria monocytogenes [1]): 79.6 µM (≈ 40 µg/mL)
MBC (Proteus mirabilis [2]): 79.6 µM (≈ 40 µg/mL)
MBC (Salmonella typhimurium [3]): 19.9 µM (≈ 10 µg/mL)
MBC (Pseudomonas aeruginosa [4]): 39.8 µM (≈ 20 µg/mL)
MBC (Escherichia coli [5]): 79.6 µM (≈ 40 µg/mL)
MBC (Staphylococcus aureus [6]): 39.8 µM (≈ 20 µg/mL)
MBC (Micrococcus flavus [7]): 19.9 µM (≈ 10 µg/mL)
MBC (Bacillus cereus [8]): 19.9 µM (≈ 10 µg/mL)
MIC (Listeria monocytogenes [9]): 39.8 µM (≈ 20 µg/mL)
MIC (Salmonella typhimurium [10]): 9.9 µM (≈ 4.98 µg/mL)
MIC (Pseudomonas aeruginosa [11]): 19.9 µM (≈ 10 µg/mL)
MIC (Proteus mirabilis [12]): 19.9 µM (≈ 10 µg/mL)
MIC (Escherichia coli [13]): 39.8 µM (≈ 20 µg/mL)
MIC (Staphylococcus aureus [14]): 19.9 µM (≈ 10 µg/mL)
MIC (Bacillus cereus [15]): 9.9 µM (≈ 4.98 µg/mL)
MIC (Micrococcus flavus [16]): 9.9 µM (≈ 4.98 µg/mL)
